To fix the notation:
T1: Fatty-acid amide hydrolase 1 (Rattus norvegicus, UniProt P97612)
T1 sequence (P97612 whole entry): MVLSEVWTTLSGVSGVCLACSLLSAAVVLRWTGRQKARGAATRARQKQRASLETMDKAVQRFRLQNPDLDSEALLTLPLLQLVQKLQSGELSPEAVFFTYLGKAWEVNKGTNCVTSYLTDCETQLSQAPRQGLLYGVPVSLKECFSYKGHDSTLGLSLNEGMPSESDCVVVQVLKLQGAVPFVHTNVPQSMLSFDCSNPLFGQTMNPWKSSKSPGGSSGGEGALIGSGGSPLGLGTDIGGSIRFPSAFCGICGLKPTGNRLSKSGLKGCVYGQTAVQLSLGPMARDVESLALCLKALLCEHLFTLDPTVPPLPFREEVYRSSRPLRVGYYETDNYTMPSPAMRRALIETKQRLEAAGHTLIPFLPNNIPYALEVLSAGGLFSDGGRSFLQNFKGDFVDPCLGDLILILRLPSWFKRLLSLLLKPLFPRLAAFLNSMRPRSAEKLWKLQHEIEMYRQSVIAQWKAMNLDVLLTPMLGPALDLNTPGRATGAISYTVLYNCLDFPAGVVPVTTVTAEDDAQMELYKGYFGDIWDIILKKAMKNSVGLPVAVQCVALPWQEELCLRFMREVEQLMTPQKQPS

T2: N-acylethanolamine-hydrolyzing acid amidase (Rattus norvegicus, UniProt Q5KTC7)
T2 sequence (Q5KTC7 whole entry): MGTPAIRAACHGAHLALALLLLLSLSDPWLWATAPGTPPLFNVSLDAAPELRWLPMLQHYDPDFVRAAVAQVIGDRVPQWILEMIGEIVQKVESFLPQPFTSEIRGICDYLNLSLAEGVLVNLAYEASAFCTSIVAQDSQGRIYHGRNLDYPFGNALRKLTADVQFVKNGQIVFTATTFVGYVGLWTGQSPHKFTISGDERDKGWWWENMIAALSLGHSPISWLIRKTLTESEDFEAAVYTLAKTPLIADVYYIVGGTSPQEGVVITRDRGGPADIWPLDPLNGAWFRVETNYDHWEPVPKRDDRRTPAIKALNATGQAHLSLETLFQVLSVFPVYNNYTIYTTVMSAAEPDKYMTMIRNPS

T3: Acid ceramidase (Rattus norvegicus) (UniProt Q6P7S1)
T3 sequence (whole entry): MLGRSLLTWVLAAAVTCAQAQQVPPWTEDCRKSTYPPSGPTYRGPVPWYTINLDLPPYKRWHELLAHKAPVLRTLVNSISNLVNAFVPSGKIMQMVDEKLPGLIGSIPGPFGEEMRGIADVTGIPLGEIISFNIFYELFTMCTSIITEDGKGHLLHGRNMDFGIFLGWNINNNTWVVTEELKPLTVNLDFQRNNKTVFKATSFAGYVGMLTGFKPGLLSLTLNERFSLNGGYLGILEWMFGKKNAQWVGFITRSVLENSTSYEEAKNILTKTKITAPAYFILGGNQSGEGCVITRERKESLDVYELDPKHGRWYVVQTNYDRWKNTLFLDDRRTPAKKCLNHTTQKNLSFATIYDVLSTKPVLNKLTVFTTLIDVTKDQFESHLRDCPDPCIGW

B1: N-acylethanolamine-hydrolyzing acid amidase (Rattus norvegicus), Q5KTC7 (protein)
chain: T2 sequence (Q5KTC7 whole entry)

The source of these data is ChEMBL document CHEMBL4368874, “Synthesis, biological evaluation, and structure activity relationship (SAR) study of pyrrolidine amide derivatives as N-acylethanolamine acid amidase (NAAA) inhibitors” (Medchemcomm, 2019).

The species named for the first series is Rattus norvegicus. In words: Selectivity ratio of IC50 for rat FAAH expressed in HEK293 cells to IC50 for rat […]. The series is classed as cell-based.
Conditions: not given
As to `O=C(CCc1ccc(C2CCCCC2)cc1)N1CCCC1`, the Ratio IC50 is > 200.

Compound in the next series: O=C(/C=C/c1ccc(-c2ccccc2)cc1)N1CCCC1
In words: Competitive inhibition of rat NAAA expressed in HEK293 cells assessed as substrate Vmax at 5 uM using heptadecenoylethanolamide as substrate after 30 mins by Michaelis Menten plot analysis (reference value: 5.89 +/- 0.12 nmol/min/mg protein). It is filed as cell-based.
Conditions: not given
The Vmax is the rate approached at saturating substrate. For B1, the Vmax turned out to be 5.88 nmol/min/mg.

In the next series the target is T1, Fatty-acid amide hydrolase 1. The experiment in a line: Inhibition of rat FAAH expressed in HEK293 cells using anandamide as substrate after 30 mins HPLC-MS/MS analysis.
Conditions: not given
The term IC50 denotes the concentration that inhibits the measured activity by half. Higher therefore signals a need for much substance. Molecule `O=C(/C=C/C=C/c1ccc2c(c1)OCO2)N1CCCC1` [TRICHOSTACHINE] yielded an IC50 of 61.3 µM.

Compound in another series: O=C(/C=C/c1ccc(-c2ccccc2)cc1)N1CCCC1
In words: Competitive inhibition of rat NAAA expressed in HEK293 cells assessed as substrate Km at 5 uM using heptadecenoylethanolamide as substrate after 30 mins by Michaelis Menten plot analysis (reference value: 207 +/- 16 uM).
Conditions: not given
The series is classed as cell-based.
In general, Km refers to the substrate concentration at which the rate is half of its maximum. For the molecule B1, the Km was found to be 322 µM.

Another series concerns the target T1, Fatty-acid amide hydrolase 1. The experiment in a line: Inhibition of rat FAAH expressed in HEK293 cells using [3H]AEA as substrate after 30 mins HPLC-MS/MS analysis. The series is classed as cell-based. Conditions: in the assay text read “anandamide” for “[3H]AEA”. The procedure, abridged: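 Lysate supernatant from HEK293 cells overexpressing rat FAAH (sonication in Tris-sucrose, 800 × g spin). 30 µg protein incubated at 37 °C with 25 µM anandamide in 50 mM Tris-HCl pH 8.0 containing 0.05% fatty-acid-free BSA. Quenched with methanol containing heptadecanoic acid internal standard; remaining substrate quantified by HPLC-MS/MS; IC50 by curve fitting.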
As to `O=C(CCc1ccc(-c2ccccc2)cc1)N1CCCC1`, the IC50 worked out at 91.5 µM.
Consider `O=C(CCc1ccc(-c2ccc3c(c2)OCO3)cc1)N1CCCC1`, for which the IC50 is 91 µM.
On the same count and under the same terms, the value for `O=C(CCC1CCC(c2ccccc2)CC1)N1CCCC1` (stereo not drawn) was 66 µM.
In turn, `O=C(CCc1ccc(Oc2ccccc2)cc1)N1CCCC1` displayed an IC50 of 120 µM.
In turn, `O=C(CCC1CCC(Oc2ccccc2)CC1)N1CCCC1` (stereo not drawn) returned an IC50 of 45.1 µM.
`O=C(CCCCc1ccc2c(c1)OCO2)N1CCCC1` showed an IC50 of 42.8 µM.

The next series has as its target T2, N-acylethanolamine-hydrolyzing acid amidase. In words: Inhibition of rat NAAA expressed in HEK293 cells using heptadecenoylethanolamide as substrate after 30 mins HPLC-MS/MS analysis.
Conditions: not given
The procedure, abridged:
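Enzyme source: HEK293 cells stably overexpressing rat NAAA, grown in DMEM/10% FBS with G418. Cells were sonicated in 20 mM Tris-HCl pH 7.5 with 0.32 M sucrose, and the 800 × g supernatant was used. 30 µg protein was incubated with 25 µM heptadecenoylethanolamide for 30 min at 37 °C in 50 mM phosphate pH 4.5 with 0.1% Triton X-100 and 3 mM DTT. Stopped with methanol containing heptadecanoic acid internal standard; remaining substrate measured by HPLC-MS/MS; IC50 from curve fitting.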
As to `O=C(CCCCCCc1ccc(F)cc1)N1CCCC1`, the IC50 was 8 µM.
For the molecule `Cc1ccc(-c2ccc(CCC(=O)N3CCCC3)cc2)cc1`, the IC50 amounted to 33.2 µM.
Turning to `COc1ccc(CCCCCCC(=O)N2CCCC2)cc1`, the IC50 stood at 35.4 µM.
`O=C(CCc1ccc(-c2ccsc2)cc1)N1CCCC1` gave a half-inhibitory concentration (IC50) of 2.5 µM.
Still for that read-out and setting: the value for `O=C(CCCC/C=C/c1cccc(OCc2ccccc2)c1)N1CCCC1` was > 100 µM; that for `O=C(CCCCCCc1ccccc1F)N1CCCC1` was 13.7 µM; that for `O=C(CCCCCCc1cccs1)N1CCCC1` was 14.1 µM.
For `O=C(CCCCCCc1ccsc1)N1CCCC1`, the concentration for half-maximal inhibition (IC50) is 13.2 µM.
In the case of `O=C(/C=C/C=C/c1ccc2c(c1)OCO2)N1CCCC1` [TRICHOSTACHINE], 4.1 µM corresponded to half-maximal inhibition (IC50).
The same measure, in the same setting: the value for `O=C(CCc1ccc(-c2cccc(Cl)c2)cc1)N1CCCC1` was 25.4 µM; that for `O=C(CCCCCCc1cccc(O)c1)N1CCCC1` was > 100 µM.
The same measure, in the same setting: the value for `O=C(CCCCCCc1cccnc1)N1CCCC1` was > 100 µM.
The same measure, in the same setting: then `CCCc1ccc(CCCCCCC(=O)N2CCCC2)cc1`, with > 100 µM; and `O=C(CCc1ccc(-c2ccccc2F)cc1)N1CCCC1`, with 2.8 µM.
Regarding `O=C(CCc1ccc(-c2ccc3c(c2)OCO3)cc1)N1CCCC1`, the IC50 is > 100 µM.
`O=C(CCC1CCC(c2ccccc2)CC1)N1CCCC1` (stereo not drawn) gave an IC50 of 0.48 µM.
Molecule `O=C(CCCCCCc1ccc(Cl)cc1)N1CCCC1` showed an IC50 of 34.5 µM.
The same measure, in the same setting: then `COC(=O)c1ccc(CCCCCCC(=O)N2CCCC2)cc1`, with > 100 µM; and `O=C(CCc1ccc(Oc2ccccc2)cc1)N1CCCC1`, with > 100 µM; and `O=C(CCc1ccc(-c2ccccc2Cl)cc1)N1CCCC1`, with > 100 µM.
As for `O=C(CCCCCCc1ccc(O)cc1)N1CCCC1`, the midpoint of inhibition, the IC50, lay at 5.6 µM.
Molecule `O=C(CCc1ccc(C2CCCCC2)cc1)N1CCCC1` yielded an IC50 of 0.5 µM.
On the same count and under the same terms, the value for `O=C(CCC1CCC(Oc2ccccc2)CC1)N1CCCC1` (stereo not drawn) was 2.8 µM; that for `O=C(CCCCCCc1cccc(Cl)c1)N1CCCC1` was 3.7 µM.
In the case of `COc1cccc(CCCCCCC(=O)N2CCCC2)c1`, the IC50 is > 100 µM.
In turn, `Cc1ccc(CCCCCCC(=O)N2CCCC2)cc1` registered an IC50 of 9.6 µM.
As to `O=C(CCc1ccc(-c2cccc(F)c2)cc1)N1CCCC1`, the IC50 was 1.8 µM.
Molecule `O=C(CCc1ccc(-c2ccc(Cl)cc2)cc1)N1CCCC1` had an IC50 of 48.6 µM.
Same read-out and setting: the value for `O=C(CCCCCCc1ccccc1Cl)N1CCCC1` was > 100 µM; that for `Cc1cccc(-c2ccc(CCC(=O)N3CCCC3)cc2)c1` was 16.5 µM; that for `O=C(CCCCCCC1CCCCC1)N1CCCC1` was 5.7 µM.
Still for that read-out and setting: then `Cc1ccccc1CCCCCCC(=O)N1CCCC1`, with 68.4 µM; and `O=C(CCCCCCc1ccccn1)N1CCCC1`, with > 100 µM; and `O=C(CCCC/C=C/c1ccc(OCc2ccccc2)cc1)N1CCCC1`, with > 100 µM.
On the same count and under the same terms, then `O=C(CCCCc1ccc2c(c1)OCO2)N1CCCC1`, with 5.5 µM.
Regarding `Cc1ccccc1-c1ccc(CCC(=O)N2CCCC2)cc1`, the IC50 is > 100 µM.
For `Cc1cccc(CCCCCCC(=O)N2CCCC2)c1`, the IC50 was determined as 8.3 µM.
The molecule `O=C(CCc1ccc(-c2ccc(F)cc2)cc1)N1CCCC1` registered an IC50 of 3.4 µM.
Still for that read-out and setting: the value for `O=C(CCc1ccc(OC2CCCCC2)cc1)N1CCCC1` was 0.7 µM; that for `O=C(CCc1ccc(-c2cccnc2)cc1)N1CCCC1` was > 100 µM.
The same measure, in the same setting: the value for `O=C(CCCCCCc1cccc(F)c1)N1CCCC1` was 7.3 µM; that for `COC(=O)c1cccc(CCCCCCC(=O)N2CCCC2)c1` was > 100 µM; that for `O=C(CCc1ccc(-c2ccccn2)cc1)N1CCCC1` was > 100 µM.
For the molecule `CCCc1cccc(CCCCCCC(=O)N2CCCC2)c1`, the IC50 is > 100 µM.
On the same count and under the same terms, then `O=C(CCc1ccc(-c2cccs2)cc1)N1CCCC1`, with > 100 µM.
With `O=C(O)c1cccc(CCCCCCC(=O)N2CCCC2)c1`, the IC50 was > 100 µM.
`O=C(O)c1ccc(CCCCCCC(=O)N2CCCC2)cc1`: the IC50 was > 100 µM.

The target of another series is T3, Acid ceramidase (Rattus norvegicus). The experiment in a line: Inhibition of rat acid ceramidase at 100 uM using N-lauroylceramide as substrate after 30 mins by LC-MS analysis relative to control.
Conditions: not given
The procedure, abridged:
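100 µg recombinant rat acid ceramidase incubated for 30 min at 37 °C in 50 mM phosphate pH 5.0 with 0.1% Triton X-100, 3 mM DTT, 100 µM N-lauroylceramide substrate and test compound. Stopped with methanol containing 1 nmol heptadecanoic acid; products analysed by LC/MS.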
What is called inhibition is the share of the control response that was lost under treatment. Higher therefore signals a response far below the control. Turning to `O=C(CCc1ccc(C2CCCCC2)cc1)N1CCCC1`, the inhibition was < 10%.
